The values below come from ChEMBL document CHEMBL2150950, “Effect of 4-aryl-2-methyl-5-nitro-1,4-dihydropyridine-3-carboxylates on the guinea pig papillary muscle and isolated human vena saphena magna that is used for coronary artery bypass grafting” (2011).

Calls of active or inactive are those of the source. The rule behind the calls is not given here.

Assay [1] is described as follows: Ionotropic effect in guinea pig right ventricle papillary muscles assessed as contraction force at 10^-6 M by force transduction assay relative to untreated control (reference value: 100%). Type of assay: functional, Cavia porcellus, Papillary muscle.
Assay [2] can be described thus: Ionotropic effect in guinea pig right ventricle papillary muscles assessed as contraction force at 10^-7 M by force transduction assay relative to untreated control (reference value: 100%). Type of assay: functional, Cavia porcellus, Papillary muscle.
Assay [3] in a line: Vasodilatory activity in human vena saphena magna assessed as reduction in phenylephrine-induced smooth muscle contraction at 10 uM. It counts as functional. The method in brief:
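Saphenous vein rings came from 37 CABG patients. They were bathed in Tyrode's solution (mM: NaCl 137, KCl 5.4, CaCl2 1.8, MgCl2 0.9, Tris HCl 10, glucose 5; pH 7.4), equilibrated 45–60 min and washed every 15 min. Rings were precontracted with 10^-4 M phenylephrine, then given cumulative test agent at 10^-7 to 10^-4 M. Isometric relaxation was recorded, as means ± SE.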

Assay [4] in a line: Ionotropic effect in guinea pig ventricle papillary muscles assessed as lengthening of 90% repolarized cardiac action potential duration time at 10^-5 M by microelectrode technique relative to untreated control (reference value: 209 to 222 APD50 ms) in presence of 3.1 x 10^-6 M inward rectifier current blocker BaCl2. It counts as functional, Cavia porcellus.
The nature of assay [5]: Ionotropic effect in guinea pig ventricle papillary muscles assessed as lengthening of 50% repolarized cardiac action potential duration time at 10^-6 M by microelectrode technique relative to untreated control (reference value: 180 to 192 APD50 ms) in presence of 3.1 x 10^-6 M inward rectifier current blocker BaCl2. Type of assay: functional, Cavia porcellus.
Assay [6] can be described thus: Ionotropic effect in guinea pig ventricle papillary muscles assessed as lengthening of 10% repolarized cardiac action potential duration time at 10^-6 M by microelectrode technique relative to untreated control (reference value: 52 to 54 APD10 ms) in presence of 3.1 x 10^-6 M inward rectifier current blocker BaCl2. Type of assay: functional, Cavia porcellus.
A short description of assay [7]: Ionotropic effect in guinea pig ventricle papillary muscles assessed as lengthening of 10% repolarized cardiac action potential duration time at 10^-7 M by microelectrode technique relative to untreated control (reference value: 52 to 54 APD10 ms) in presence of 3.1 x 10^-6 M inward rectifier current blocker BaCl2. Type of assay: functional, Cavia porcellus.
Assay [8] can be described thus: Ionotropic effect in guinea pig ventricle papillary muscles assessed as lengthening of 50% repolarized cardiac action potential duration time at 10^-4 M by microelectrode technique relative to untreated control (reference value: 180 to 192 APD50 ms) in presence of 1 x 10^-6 M IKr channel blocker Sotalol. It counts as functional, Cavia porcellus.
Assay [9] in a line: Ionotropic effect in guinea pig ventricle papillary muscles assessed as lengthening of 25% repolarized cardiac action potential duration time at 10^-5 M by microelectrode technique relative to untreated control (reference value: 120 to 131 APD25 ms) in presence of 1 x 10^-6 M IKr channel blocker Sotalol. Type of assay: functional, Cavia porcellus.
Assay [10] in a line: Ionotropic effect in guinea pig ventricle papillary muscles assessed as lengthening of 25% repolarized cardiac action potential duration time at 10^-6 M by microelectrode technique relative to untreated control (reference value: 120 to 131 APD25 ms) in presence of 1 x 10^-6 M IKr channel blocker Sotalol. It counts as functional, Cavia porcellus.
Assay [11] is described as follows: Ionotropic effect in guinea pig ventricle papillary muscles assessed as lengthening of 25% repolarized cardiac action potential duration time at 10^-7 M by microelectrode technique relative to untreated control (reference value: 120 to 131 APD25 ms) in presence of 1 x 10^-6 M IKr channel blocker Sotalol. Type of assay: functional, Cavia porcellus.
A short description of assay [12]: Ionotropic effect in guinea pig ventricle papillary muscles assessed as lengthening of 10% repolarized cardiac action potential duration time at 10^-6 M by microelectrode technique relative to untreated control (reference value: 52 to 54 APD10 ms) in presence of 1 x 10^-6 M IKr channel blocker Sotalol. It counts as functional, Cavia porcellus.
Assay [13] is described as follows: Ionotropic effect in guinea pig right ventricle papillary muscles assessed as contraction force at 10^-4 M by force transduction assay relative to untreated control (reference value: 100%) in presence of 1 x 10^-6 M IKr channel blocker Sotalol. It counts as functional, Cavia porcellus, Heart right ventricle.
Assay [14] is described as follows: Ionotropic effect in guinea pig right ventricle papillary muscles assessed as contraction force at 10^-5 M by force transduction assay relative to untreated control (reference value: 100%) in presence of 1 x 10^-6 M IKr channel blocker Sotalol. It counts as functional, Cavia porcellus, Heart right ventricle.
The nature of assay [15]: Ionotropic effect in guinea pig right ventricle papillary muscles assessed as contraction force at 10^-6 M by force transduction assay relative to untreated control (reference value: 100%) in presence of 1 x 10^-6 M IKr channel blocker Sotalol. Type of assay: functional, Cavia porcellus, Heart right ventricle.
The nature of assay [16]: Ionotropic effect in guinea pig ventricle papillary muscles assessed as lengthening of 90% repolarized cardiac action potential duration time at 10^-4 M by microelectrode technique relative to untreated control (reference value: 209 to 222 APD50 ms) in presence of 2 x 10^-5 M KATP channel blocker glibenclamide. It counts as functional, Cavia porcellus.
A short description of assay [17]: Ionotropic effect in guinea pig ventricle papillary muscles assessed as lengthening of 90% repolarized cardiac action potential duration time at 10^-6 M by microelectrode technique relative to untreated control (reference value: 209 to 222 APD50 ms) in presence of 2 x 10^-5 M KATP channel blocker glibenclamide. Type of assay: functional, Cavia porcellus.
The nature of assay [18]: Ionotropic effect in guinea pig ventricle papillary muscles assessed as lengthening of 50% repolarized cardiac action potential duration time at 10^-6 M by microelectrode technique relative to untreated control (reference value: 180 to 192 APD50 ms) in presence of 2 x 10^-5 M KATP channel blocker glibenclamide. It counts as functional, Cavia porcellus.
Assay [19] in a line: Ionotropic effect in guinea pig ventricle papillary muscles assessed as lengthening of 25% repolarized cardiac action potential duration time at 10^-6 M by microelectrode technique relative to untreated control (reference value: 120 to 131 APD25 ms) in presence of 2 x 10^-5 M KATP channel blocker glibenclamide. It counts as functional, Cavia porcellus.
Assay [20] can be described thus: Ionotropic effect in guinea pig ventricle papillary muscles assessed as lengthening of 25% repolarized cardiac action potential duration time at 10^-7 M by microelectrode technique relative to untreated control (reference value: 120 to 131 APD25 ms) in presence of 2 x 10^-5 M KATP channel blocker glibenclamide. It counts as functional, Cavia porcellus.
Assay [21] is described as follows: Ionotropic effect in guinea pig ventricle papillary muscles assessed as lengthening of 90% repolarized cardiac action potential duration time at 10^-6 M by microelectrode technique relative to untreated control (reference value: 132 to 176 APD50 ms). Type of assay: functional, Cavia porcellus, Papillary muscle.
The nature of assay [22]: Ionotropic effect in guinea pig ventricle papillary muscles assessed as lengthening of 90% repolarized cardiac action potential duration time at 10^-7 M by microelectrode technique relative to untreated control (reference value: 132 to 176 APD50 ms). It counts as functional, Cavia porcellus, Papillary muscle.
Assay [23] can be described thus: Ionotropic effect in guinea pig ventricle papillary muscles assessed as lengthening of 10% repolarized cardiac action potential duration time at 10^-4 M by microelectrode technique relative to untreated control (reference value: 37 to 47 APD10 ms). It counts as functional, Cavia porcellus, Papillary muscle.
A short description of assay [24]: Ionotropic effect in guinea pig right ventricle papillary muscles assessed as contraction force at 10^-4 M by force transduction assay relative to untreated control (reference value: 100%). It counts as functional, Cavia porcellus, Papillary muscle.

Turning to `CCCOCCOC(=O)C1=C(C)NC=C([N+](=O)[O-])C1c1ccccc1OC(F)F` (centres undefined), the Activity in assay [1] is 120%; in [2], 108%; in [13] it was 154.8%; in [14], 100.2%; in [15] it was 93.6%; in [24], 190.8%. Also, the result in [3] was Active. Further, the Time in assay [4] was determined as 260.5 ms; in [5], 224 ms; in [6] it was 60.9 ms; in [7], 64.3 ms; in assay [8] it was 218.9 ms; in [9], 133.6 ms. The Time in assay [10] was 132.9 ms; in [11], 130 ms; in [12], 49 ms; in [16], 276 ms; in assay [17], 247 ms; in assay [18], 219 ms. Also, the Time was determined as 148 ms in assay [19]; 141 ms in [20]; 229 ms in assay [21]; 221.6 ms in assay [22]; 55.5 ms in assay [23].
